# Test results reported in ChEMBL document CHEMBL1149183, “Novel benzo[1,4]diazepin-2-one derivatives as endothelin receptor antagonists” (J Med Chem, 2004).
# Columns and labels:
# [1] = target: T1, Endothelin receptor type B (Homo sapiens, UniProt P24530); assay: Antagonist activity towards human recombinant Endothelin B receptor expressed in chinese hamster ovary (CHO) cells determined using [125I]ET1 as radioligand; format: functional, cell-based
# T1 sequence (P24530 whole entry): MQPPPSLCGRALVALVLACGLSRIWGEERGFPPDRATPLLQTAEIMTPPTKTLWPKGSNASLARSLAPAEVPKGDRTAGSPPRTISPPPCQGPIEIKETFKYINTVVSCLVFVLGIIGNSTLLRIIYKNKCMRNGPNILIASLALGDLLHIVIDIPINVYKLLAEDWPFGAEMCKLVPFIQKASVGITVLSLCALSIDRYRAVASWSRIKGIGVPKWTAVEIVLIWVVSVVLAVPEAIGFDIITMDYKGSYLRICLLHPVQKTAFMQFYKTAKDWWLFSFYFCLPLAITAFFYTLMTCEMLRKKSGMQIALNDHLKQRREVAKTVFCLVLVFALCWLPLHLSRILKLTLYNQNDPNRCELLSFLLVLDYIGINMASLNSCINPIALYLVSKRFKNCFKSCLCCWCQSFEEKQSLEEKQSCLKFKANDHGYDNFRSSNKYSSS
# Endothelin-1 receptor = target: T2, Endothelin-1 receptor (Homo sapiens, UniProt P25101); assay: Antagonist activity towards human recombinant Endothelin A receptor expressed in chinese hamster ovary (CHO) cells determined using [125I]ET1 as radioligand; format: functional, cell-based
# T2 sequence (P25101 whole entry): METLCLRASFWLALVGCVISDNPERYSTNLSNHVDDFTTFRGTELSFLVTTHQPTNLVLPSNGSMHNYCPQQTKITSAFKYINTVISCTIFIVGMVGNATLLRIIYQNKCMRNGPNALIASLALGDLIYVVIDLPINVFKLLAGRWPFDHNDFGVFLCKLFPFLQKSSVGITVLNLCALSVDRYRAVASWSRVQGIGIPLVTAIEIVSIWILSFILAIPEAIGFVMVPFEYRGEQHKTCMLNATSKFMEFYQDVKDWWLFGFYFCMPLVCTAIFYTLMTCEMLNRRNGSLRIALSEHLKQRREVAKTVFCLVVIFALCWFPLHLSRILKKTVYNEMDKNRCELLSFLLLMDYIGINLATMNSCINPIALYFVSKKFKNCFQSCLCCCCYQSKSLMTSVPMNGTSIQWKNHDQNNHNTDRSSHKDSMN
# Endothelin receptor [2] = target: T3, Endothelin receptor (Rattus norvegicus, UniProt P26684+P21451); assay: Inhibitory potency at native endothelin A and endothelin B receptors by inhibiting endothelin-1 contractions of rat aortic rings; format: functional
# T3 sequence (P26684 whole entry): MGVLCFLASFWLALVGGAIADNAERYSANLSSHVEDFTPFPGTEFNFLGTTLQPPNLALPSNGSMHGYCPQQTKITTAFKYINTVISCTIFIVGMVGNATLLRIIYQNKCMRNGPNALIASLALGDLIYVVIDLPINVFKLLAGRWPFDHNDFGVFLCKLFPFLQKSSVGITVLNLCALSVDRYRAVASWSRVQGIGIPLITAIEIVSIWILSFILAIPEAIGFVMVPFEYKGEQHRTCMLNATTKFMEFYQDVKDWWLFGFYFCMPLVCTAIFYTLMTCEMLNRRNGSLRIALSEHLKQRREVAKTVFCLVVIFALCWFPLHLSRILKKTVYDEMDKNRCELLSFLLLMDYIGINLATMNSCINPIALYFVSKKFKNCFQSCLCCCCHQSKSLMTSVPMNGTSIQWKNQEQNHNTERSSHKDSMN
# T3 sequence (P21451 whole entry): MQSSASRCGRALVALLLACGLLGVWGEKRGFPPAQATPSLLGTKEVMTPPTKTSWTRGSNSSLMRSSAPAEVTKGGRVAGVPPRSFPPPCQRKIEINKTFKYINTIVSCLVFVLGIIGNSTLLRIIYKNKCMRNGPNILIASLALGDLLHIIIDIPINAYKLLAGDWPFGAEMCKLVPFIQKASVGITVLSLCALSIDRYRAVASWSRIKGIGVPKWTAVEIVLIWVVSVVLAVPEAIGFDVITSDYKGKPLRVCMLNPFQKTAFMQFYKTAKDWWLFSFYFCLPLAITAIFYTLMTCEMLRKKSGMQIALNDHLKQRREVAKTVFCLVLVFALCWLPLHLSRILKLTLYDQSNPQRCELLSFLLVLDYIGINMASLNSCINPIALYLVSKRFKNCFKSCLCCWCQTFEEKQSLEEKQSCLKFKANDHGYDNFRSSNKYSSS
# Rattus norvegicus [3] = assay: In vivo area between curve (ABC) as calculated from the blood pressure recordings before and after administration of 30 mg/kg to hypertensive Dahl salt sensitive rats; number of rats=12; format: functional
# Method in brief: (§1)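 Single oral dose of 30 mg/kg suspended in 10% arabic gum to hypertensive Dahl salt-sensitive rats carrying telemetry for arterial pressure and heart rate; area between pre- and post-treatment pressure curves calculated; fall in mean arterial pressure and duration of action also taken from recordings.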
# Rattus norvegicus [4] = organism: Rattus norvegicus; assay: Duration of action of compound for reducing the blood pressure of rats was determined; format: functional; method in brief: as §1
# Rattus norvegicus [5] = organism: Rattus norvegicus; assay: Maximum effect on reduction of mean arterial blood pressure was determined in rats; format: functional; method in brief: as §1
# Endothelin receptor [6] = target: T3, Endothelin receptor; assay: Inhibitory potency at native endothelin A and B receptors by inhibiting sarafotoxin Sf6 contractions of rat tracheal rings; format: functional
# [7] = Log D value was evaluated; format: physicochemical; settings: octanol/water, pH 7.4; read-out: Log D7.4
# Method in brief: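 Shake-flask partition, n-octanol versus aqueous phase buffered to pH 7.4 (67 mM KH2PO4/67 mM Na2HPO4), volume ratio 1:9; both phases assayed by HPLC.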
# Cytochrome P450 2C9 = Cytochrome P450 2C9 (Homo sapiens, UniProt P11712); assay: Inhibition of human cytochrome P450 2C9; format: ADME
# Chain of Cytochrome P450 2C9 (P11712 whole entry, canonical isoform): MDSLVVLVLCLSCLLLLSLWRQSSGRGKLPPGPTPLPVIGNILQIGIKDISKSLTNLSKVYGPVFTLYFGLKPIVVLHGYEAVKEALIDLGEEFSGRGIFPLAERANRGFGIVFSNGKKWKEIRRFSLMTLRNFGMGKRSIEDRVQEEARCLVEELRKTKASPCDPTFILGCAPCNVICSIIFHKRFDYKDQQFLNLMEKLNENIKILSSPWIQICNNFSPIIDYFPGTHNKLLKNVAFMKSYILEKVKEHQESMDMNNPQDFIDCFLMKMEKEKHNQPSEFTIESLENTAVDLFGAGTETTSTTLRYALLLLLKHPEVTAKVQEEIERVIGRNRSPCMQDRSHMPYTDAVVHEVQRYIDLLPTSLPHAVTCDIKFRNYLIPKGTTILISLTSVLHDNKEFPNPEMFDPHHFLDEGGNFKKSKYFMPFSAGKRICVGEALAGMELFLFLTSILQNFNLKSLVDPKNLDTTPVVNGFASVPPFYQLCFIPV
# Method in brief: (§2)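 Human liver microsomes with isoform marker reactions near substrate Km: diclofenac 4'-hydroxylation (2C9), dextromethorphan […] (2D6), midazolam 1'-hydroxylation (3A4); metabolite formation by LC-MS/MS; IC50 reported.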
# Cytochrome P450 3A4 = Cytochrome P450 3A4 (Homo sapiens, UniProt P08684); assay: Inhibition of human cytochrome P450 3A4; format: ADME; method in brief: as §2
# Chain of Cytochrome P450 3A4 (P08684 whole entry): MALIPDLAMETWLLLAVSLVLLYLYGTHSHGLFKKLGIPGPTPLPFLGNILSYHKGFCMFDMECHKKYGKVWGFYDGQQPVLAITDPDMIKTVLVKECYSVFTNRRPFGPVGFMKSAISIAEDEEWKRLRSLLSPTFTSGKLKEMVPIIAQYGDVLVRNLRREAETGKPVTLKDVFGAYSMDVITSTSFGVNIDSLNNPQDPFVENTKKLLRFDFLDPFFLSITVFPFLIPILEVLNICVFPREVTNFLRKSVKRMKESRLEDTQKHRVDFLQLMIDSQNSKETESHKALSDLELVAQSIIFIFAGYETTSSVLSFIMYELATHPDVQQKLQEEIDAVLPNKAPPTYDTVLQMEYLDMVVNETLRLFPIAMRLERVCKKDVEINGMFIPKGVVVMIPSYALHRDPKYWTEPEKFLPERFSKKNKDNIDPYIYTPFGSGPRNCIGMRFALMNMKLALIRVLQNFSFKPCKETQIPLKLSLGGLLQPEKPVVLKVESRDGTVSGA
# Cytochrome P450 2D6 = Cytochrome P450 2D6 (Homo sapiens, UniProt P10635); assay: Inhibition of human cytochrome P450 2D6; format: ADME; method in brief: as §2
# Chain of Cytochrome P450 2D6 (P10635 whole entry): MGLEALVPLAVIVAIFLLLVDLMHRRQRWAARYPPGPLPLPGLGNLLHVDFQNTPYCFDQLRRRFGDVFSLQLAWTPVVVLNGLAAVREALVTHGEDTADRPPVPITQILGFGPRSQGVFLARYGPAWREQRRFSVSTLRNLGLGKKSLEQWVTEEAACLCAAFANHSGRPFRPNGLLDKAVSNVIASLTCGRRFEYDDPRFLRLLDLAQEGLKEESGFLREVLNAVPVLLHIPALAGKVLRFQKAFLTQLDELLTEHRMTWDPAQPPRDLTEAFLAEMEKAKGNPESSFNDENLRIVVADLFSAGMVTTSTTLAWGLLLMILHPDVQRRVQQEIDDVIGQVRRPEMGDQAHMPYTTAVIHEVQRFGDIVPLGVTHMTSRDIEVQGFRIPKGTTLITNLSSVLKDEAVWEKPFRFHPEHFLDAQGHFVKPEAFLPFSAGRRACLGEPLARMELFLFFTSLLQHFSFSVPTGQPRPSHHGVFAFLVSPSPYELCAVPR
# Rattus norvegicus [8] = assay: In vivo area between curve (ABC) as calculated from the blood pressure recordings before and after administration of 30 mg/kg to hypertensive Dahl salt sensitive rats; number of rats=15; format: functional; method in brief: as §1
# Rattus norvegicus [9] = assay: In vivo area between curve (ABC) as calculated from the blood pressure recordings before and after administration of 30 mg/kg to hypertensive Dahl salt sensitive rats; number of rats=10; format: functional; method in brief: as §1
# Rattus norvegicus [10] = assay: In vivo area between curve (ABC) as calculated from the blood pressure recordings before and after administration of 30 mg/kg to hypertensive Dahl salt sensitive rats; number of rats=6; format: functional; method in brief: as §1
# Rattus norvegicus [11] = assay: In vivo area between curve (ABC) as calculated from the blood pressure recordings before and after administration of 30 mg/kg to hypertensive Dahl salt sensitive rats; number of rats=14; format: functional; method in brief: as §1
smiles,measurement,setting,value
COc1ccc(CN2C(=O)CN[C@](c3cccc(C)c3)([C@H](Oc3nc(C)cc(C)n3)C(=O)O)c3ccccc32)cc1 (racemic),IC50,[1],50.7 nM
same,IC50,Endothelin-1 receptor,6.3 nM
same,pA2,Endothelin receptor [2],6.32
Cc1cc(C)nc(O[C@H](C(=O)O)[C@@]2(c3cccc(-c4ccccc4)c3)NCC(=O)N(Cc3c(Cl)cccc3Cl)c3ccccc32)n1 (racemic),IC50,[1],25 nM
same,IC50,Endothelin-1 receptor,16.9 nM
same,ABC,Rattus norvegicus [3],200 mmHg·h
same,Duration of action,Rattus norvegicus [4],18 h
same,Max effect,Rattus norvegicus [5],-15 mmHg
same,pA2,Endothelin receptor [6],7.37
same,pA2,Endothelin receptor [2],8.98
Cc1cc(C)nc(O[C@H](C(=O)O)[C@@]2(c3cccc(-c4ccccc4)c3)NCC(=O)N(Cc3c(F)cc(F)cc3F)c3ccccc32)n1 (racemic),logD,[7],1.8
same,IC50,Cytochrome P450 2C9,28000 nM
same,IC50,Cytochrome P450 3A4,7000 nM
same,IC50,Cytochrome P450 2D6,> 50000 nM
same,IC50,[1],89.8 nM
same,IC50,Endothelin-1 receptor,7.9 nM
same,ABC,Rattus norvegicus [8],250 mmHg·h
same,Duration of action,Rattus norvegicus [4],24 h
same,Max effect,Rattus norvegicus [5],-12 mmHg
same,pA2,Endothelin receptor [6],7.07
same,pA2,Endothelin receptor [2],9.03
Cc1cc(C)nc(O[C@H](C(=O)O)[C@@]2(c3ccccc3)NCC(=O)N(Cc3c(F)cc(F)cc3F)c3ccccc32)n1 (racemic),logD,[7],0.4
same,IC50,Cytochrome P450 2C9,> 50000 nM
same,IC50,Cytochrome P450 3A4,41000 nM
same,IC50,Cytochrome P450 2D6,> 50000 nM
same,IC50,[1],83.6 nM
same,IC50,Endothelin-1 receptor,2.5 nM
same,ABC,Rattus norvegicus [9],674 mmHg·h
same,Duration of action,Rattus norvegicus [4],54 h
same,Max effect,Rattus norvegicus [5],-21 mmHg
same,pA2,Endothelin receptor [6],6.18
same,pA2,Endothelin receptor [2],8.18
CCCCc1cccc([C@]2([C@H](Oc3nc(C)cc(C)n3)C(=O)O)NCC(=O)N(Cc3c(F)cccc3Cl)c3ccccc32)c1 (racemic),IC50,[1],7.1 nM
same,IC50,Endothelin-1 receptor,7.6 nM
same,ABC,Rattus norvegicus [3],409 mmHg·h
same,Duration of action,Rattus norvegicus [4],36 h
same,Max effect,Rattus norvegicus [5],-23 mmHg
same,pA2,Endothelin receptor [6],7.88
same,pA2,Endothelin receptor [2],8.72
CCCCc1cccc([C@]2([C@H](Oc3nc(C)cc(C)n3)C(=O)O)NCC(=O)N(Cc3c(F)cc(F)cc3F)c3ccccc32)c1 (racemic),logD,[7],2.3
same,IC50,Cytochrome P450 2C9,15000 nM
same,IC50,Cytochrome P450 3A4,5000 nM
same,IC50,Cytochrome P450 2D6,> 50000 nM
same,IC50,[1],33.2 nM
same,IC50,Endothelin-1 receptor,13.9 nM
same,ABC,Rattus norvegicus [10],214 mmHg·h
same,Duration of action,Rattus norvegicus [4],18 h
same,Max effect,Rattus norvegicus [5],-13 mmHg
same,pA2,Endothelin receptor [6],7.72
same,pA2,Endothelin receptor [2],8.36
Cc1cc(C)nc(O[C@H](C(=O)O)[C@@]2(c3ccccc3)NCC(=O)N(C)c3ccccc32)n1 (racemic),logD,[7],-2
same,IC50,Cytochrome P450 2C9,> 50000 nM
same,IC50,Cytochrome P450 3A4,> 50000 nM
same,IC50,Cytochrome P450 2D6,> 50000 nM
same,IC50,[1],184 nM
same,IC50,Endothelin-1 receptor,12.3 nM
Cc1cc(C)nc(O[C@H](C(=O)O)[C@@]2(c3ccccc3)NCC(=O)N(Cc3c(F)c(F)c(F)c(F)c3F)c3ccccc32)n1 (racemic),IC50,[1],28.8 nM
same,IC50,Endothelin-1 receptor,6.8 nM
same,pA2,Endothelin receptor [2],7.87
Cc1cc(C)c(CN2C(=O)CN[C@](c3ccccc3)([C@H](Oc3nc(C)cc(C)n3)C(=O)O)c3ccccc32)c(C)c1 (racemic),IC50,[1],15.5 nM
same,IC50,Endothelin-1 receptor,6.7 nM
same,pA2,Endothelin receptor [2],8.1
CCCCc1cccc([C@]2([C@H](Oc3nc(C)cc(C)n3)C(=O)O)NCC(=O)N(Cc3ccc(OC)cc3)c3ccccc32)c1 (racemic),IC50,[1],36.5 nM
same,IC50,Endothelin-1 receptor,7.9 nM
same,pA2,Endothelin receptor [2],7.69
Cc1cc(C)nc(O[C@H](C(=O)O)[C@@]2(c3ccccc3)NCC(=O)N(Cc3ccc(F)c(F)c3F)c3ccccc32)n1 (racemic),IC50,[1],49.7 nM
same,IC50,Endothelin-1 receptor,6.5 nM
same,pA2,Endothelin receptor [2],7.93
CCCCc1cccc([C@]2([C@H](Oc3nc(C)cc(C)n3)C(=O)O)NCC(=O)N(Cc3c(C)cc(C)cc3C)c3ccccc32)c1 (racemic),IC50,[1],13.6 nM
same,IC50,Endothelin-1 receptor,18.3 nM
same,ABC,Rattus norvegicus [3],285 mmHg·h
same,Duration of action,Rattus norvegicus [4],24 h
same,Max effect,Rattus norvegicus [5],-21 mmHg
same,pA2,Endothelin receptor [6],7.44
same,pA2,Endothelin receptor [2],7.83
Cc1cc(C)cc(O[C@H](C(=O)O)[C@@]2(c3ccccc3)NCC(=O)N(Cc3c(F)cc(F)cc3F)c3ccccc32)c1 (racemic),logD,[7],2.1
same,IC50,Cytochrome P450 2C9,15000 nM
same,IC50,Cytochrome P450 3A4,14000 nM
same,IC50,Cytochrome P450 2D6,> 50000 nM
same,IC50,[1],565 nM
same,IC50,Endothelin-1 receptor,17.2 nM
same,ABC,Rattus norvegicus [11],483 mmHg·h
same,Duration of action,Rattus norvegicus [4],32 h
same,Max effect,Rattus norvegicus [5],-28 mmHg
same,pA2,Endothelin receptor [6],7.02
same,pA2,Endothelin receptor [2],8.27
Cc1cc(C)cc(O[C@H](C(=O)O)[C@@]2(c3ccccc3)NCC(=O)N(Cc3c(F)cccc3Cl)c3ccccc32)c1 (racemic),IC50,[1],184 nM
same,IC50,Endothelin-1 receptor,18.9 nM
same,ABC,Rattus norvegicus [3],267 mmHg·h
same,Duration of action,Rattus norvegicus [4],30 h
same,Max effect,Rattus norvegicus [5],-13 mmHg
same,pA2,Endothelin receptor [6],6.89
same,pA2,Endothelin receptor [2],6.59
COC(c1ccccc1)(c1ccccc1)[C@H](Oc1nc(C)cc(C)n1)C(=O)O (racemic) [AMBRISENTAN],IC50,Endothelin-1 receptor,21.7 nM
same,ABC,Rattus norvegicus [10],409 mmHg·h
same,Duration of action,Rattus norvegicus [4],32 h
same,Max effect,Rattus norvegicus [5],-17 mmHg
same,pA2,Endothelin receptor [6],5.63
same,pA2,Endothelin receptor [2],7.09
